Measurements as given in ChEMBL document CHEMBL1155079, “N-Hydroxypyrazolyl glycine derivatives as selective N-methyl-D-aspartic acid receptor ligands” (J Med Chem, 2008).
Calls of active or inactive are those of the source. The rule behind the calls is not given here.

Experiments:
[1] = Displacement of [3H]AMPA from AMPA receptor in rat cortical synaptosome; assay type: tissue-based, Brain
How it was run: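 Binding to rat cortical synaptosome membranes using 5 nM [3H]AMPA (45.5 Ci/mmol) as radioligand.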

[2] = Displacement of [3H]KAIN from KA receptor in rat cortical synaptosome; assay type: tissue-based, Brain
[3] = target: Glutamate NMDA receptor; assay: Displacement of [3H]CGP39653 from NMDA receptor in rat cortical synaptosome; assay type: tissue-based, Brain
[4] = target: Glutamate NMDA receptor; Grin1/Grin2b (Rattus norvegicus, UniProt P35439+Q00960); assay: Activity at rat recombinant NR1/NR2B receptor expressed in Xenopus oocytes assessed as effect on glutamate-induced current by two voltage clamp electrophysiology; assay type: cell-based, Oocyte
How it was run: (§1)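 Two-electrode voltage clamp on Xenopus oocytes injected with cRNA for NR1 plus the named NR2 subunit. Holding potential −60 to −40 mV. Continuous perfusion at 23 °C with 90 NaCl, 0.5 BaCl2, 1 KCl, 0.01 EDTA, 10 HEPES (mM), pH 7.6, with 20 μM glycine present throughout. Concentration–response data from each oocyte fitted to the Hill equation; mean ± SEM of logEC50 and nH.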

[5] = target: Glutamate NMDA receptor; Grin1/Grin2b (Rattus norvegicus) (UniProt P35439+Q00960); assay: Activity at rat recombinant NR1/NR2B receptor expressed in Xenopus oocytes by two voltage clamp electrophysiology relative to glutamate; assay type: cell-based; settings: Oocyte
How it was run: as §1, with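 “nH. Relative Imax = fitted agonist Imax / maximal glutamate response in the same recording.” for “nH.”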

[6] = target: T1, Glutamate NMDA receptor; Grin1/Grin2a (Rattus norvegicus) (UniProt P35439+Q00959); assay: (§2) Activity at rat recombinant NR1/NR2A receptor expressed in Xenopus oocytes assessed as effect on glutamate-induced current by two voltage clamp electrophysiology; assay type: cell-based; settings: Oocyte; how it was run: as §1
[7] = target: T1, Glutamate NMDA receptor; Grin1/Grin2a (Rattus norvegicus); assay: Activity at rat recombinant NR1/NR2A receptor expressed in Xenopus oocytes by two voltage clamp electrophysiology relative to glutamate; assay type: cell-based; settings: Oocyte
How it was run: as §1, with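 “nH. Relative Imax = fitted agonist Imax / maximal glutamate response in the same recording.” for “nH.”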

[8] = target: Ionotropic glutamate receptor NMDA 1/2D (Rattus norvegicus, UniProt P35439+Q62645); assay: Activity at rat NR1/NR2D receptor expressed in Xenopus oocytes assessed as effect on glutamate-induced current by two voltage clamp electrophysiology; assay type: cell-based, Oocyte; how it was run: as §1
[9] = target: Glutamate NMDA receptor; Grin1/Grin2c (Rattus norvegicus, UniProt P35439+Q00961); assay: Activity at rat recombinant NR1/NR2C receptor expressed in Xenopus oocytes assessed as effect on glutamate-induced current by two voltage clamp electrophysiology; assay type: cell-based, Oocyte; how it was run: as §1
[10] = target: Glutamate NMDA receptor; Grin1/Grin2c (Rattus norvegicus) (UniProt P35439+Q00961); assay: Activity at rat recombinant NR1/NR2C receptor expressed in Xenopus oocytes by two voltage clamp electrophysiology relative to glutamate; assay type: cell-based; settings: Oocyte
How it was run: as §1, with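 “nH. Relative Imax = fitted agonist Imax / maximal glutamate response in the same recording.” for “nH.”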

[11] = target: Ionotropic glutamate receptor NMDA 1/2D (Rattus norvegicus) (UniProt P35439+Q62645); assay: Activity at rat NR1/NR2D receptor expressed in Xenopus oocytes by two voltage clamp electrophysiology relative to glutamate; assay type: cell-based; settings: Oocyte
How it was run: as §1, with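 “nH. Relative Imax = fitted agonist Imax / maximal glutamate response in the same recording.” for “nH.”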

[12] = target: Glutamate NMDA receptor; Grin1/Grin2a (Rattus norvegicus, UniProt P35439+Q00959); assay: as §2; assay type: cell-based, Oocyte; how it was run: as §1

| SMILES | IC50 [1] | IC50 [2] | Ki [3] | EC50 [4] | Imax [5] | Activity [6] | Activity [7] | EC50 [8] | EC50 [9] | Imax [10] | Imax [11] | EC50 [12] | Imax [7] |
| --- | --- | --- | --- | --- | --- | --- | --- | --- | --- | --- | --- | --- | --- |
| CC(C)c1cnn(O)c1[C@H](N)C(=O)O | > 100 µM | > 100 µM | > 100 µM |  |  |  |  |  |  |  |  |  |  |
| N[C@H](C(=O)O)c1c(Cl)cnn1O | > 100 µM | > 100 µM | 25 µM |  |  |  |  |  |  |  |  |  |  |
| Cc1cnn(O)c1[C@H](N)C(=O)O | > 100 µM | > 100 µM | > 100 µM |  |  |  |  |  |  |  |  |  |  |
| N[C@H](C(=O)O)c1ccnn1O | > 100 µM | > 100 µM | > 100 µM |  |  |  |  |  |  |  |  |  |  |
| CCc1cnn(O)c1[C@H](N)C(=O)O | > 100 µM | > 100 µM | > 100 µM |  |  |  |  |  |  |  |  |  |  |
| CCCc1cnn(O)c1[C@H](N)C(=O)O | > 100 µM | > 100 µM | > 100 µM |  |  |  |  |  |  |  |  |  |  |
| CCCc1cnn(O)c1C(N)C(=O)O (racemic) | > 100 µM | > 100 µM | 14 µM | 105 µM | 0.06 | inactive | inactive | 153 µM | 429 µM | 0.22 | 0.37 |  |  |
| Cc1cnn(O)c1C(N)C(=O)O (racemic) | > 100 µM | > 100 µM | 22 µM |  |  |  |  |  |  |  |  |  |  |
| CCc1cnn(O)c1C(N)C(=O)O (racemic) | > 100 µM | > 100 µM | 13 µM | 68 µM | 0.45 |  |  | 43 µM | 91 µM | 0.52 | 0.7 | 47 µM | 0.05 |
| CC(C)c1cnn(O)c1C(N)C(=O)O (racemic) | > 100 µM | > 100 µM | 20 µM |  |  |  |  |  |  |  |  |  |  |
| CN[C@H](CC(=O)O)C(=O)O [N-METHYL-D-ASPARTIC ACID (NMDA)] |  |  |  | 22 µM | 0.77 |  |  | 8.3 µM | 23 µM | 0.73 | 0.8 | 75 µM | 0.9 |

Other lines, results leading:

| IC50 [1] | IC50 [2] | Ki [3] | EC50 [4] | Imax [5] | Activity [6] | Activity [7] | EC50 [8] | EC50 [9] | Imax [10] | Imax [11] | EC50 [12] | Imax [7] | SMILES |
| --- | --- | --- | --- | --- | --- | --- | --- | --- | --- | --- | --- | --- | --- |
| > 100 µM | > 100 µM | 6.9 µM | 63 µM | 0.09 |  |  |  |  |  |  |  |  | CCCc1cnn(O)c1[C@@H](N)C(=O)O |
| > 100 µM | > 100 µM | 4.4 µM | 34 µM | 0.46 |  |  |  |  |  |  |  |  | CCc1cnn(O)c1[C@@H](N)C(=O)O |
| > 100 µM | > 100 µM | 2.2 µM | 36 µM | 0.23 |  |  |  |  |  |  |  |  | Cc1cnn(O)c1[C@@H](N)C(=O)O |
| > 100 µM | > 100 µM | 13 µM |  |  |  |  |  |  |  |  |  |  | CC(C)c1cnn(O)c1[C@@H](N)C(=O)O |
|  |  | 2.9 µM | 58 µM | 0.33 |  |  |  |  |  |  |  |  | N[C@@H](C(=O)O)c1c(Cl)cnn1O |
| > 100 µM | > 100 µM | 2.2 µM | 14 µM | 0.61 |  |  |  |  |  |  |  |  | N[C@@H](C(=O)O)c1ccnn1O |
| > 100 µM | > 100 µM | 10 µM | 48 µM | 0.58 |  |  |  | 54 µM | 0.52 |  | 82 µM | 0.45 | NC(C(=O)O)c1ccnn1O (racemic) |
| > 100 µM | > 100 µM | 2.9 µM | 149 µM | 0.29 |  |  | 152 µM | 255 µM | 0.55 | 0.73 | 565 µM | 0.07 | NC(C(=O)O)c1c(Cl)cnn1O (racemic) |
